Data set [1] can be described thus: AUC in hyperglycemic Balb/c mouse plasma at […] measured upto 60 mins. It counts as ADME, organism-based.
A short description of data set [2]: Half life in type 2 diabetic mellitus human at 270 mg, po administered as single dose. Format: ADME, organism-based. To be noted: in vivo. The essentials:
(§1)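 Type 2 diabetic subjects each received a single oral dose. Plasma drug levels were followed over time. Parameters were derived by noncompartmental analysis and reported as geometric means with CV%. CL/F is apparent total clearance and Vz/F is apparent terminal-phase volume.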

Data set [3] is described as follows: Tmax in type 2 diabetic mellitus human at 1080 mg, po administered as single dose. It counts as ADME, organism-based. To be noted: in vivo. In outline: (§2)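 Single oral dose given to type 2 diabetic subjects; plasma drug levels followed over time. Cmax, Tmax, terminal half-life, AUC(0−∞), CL/F and Vz/F obtained by noncompartmental analysis and reported as geometric means with CV%.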

Data set [4] in a line: Drug metabolism in mouse hepatocytes assessed as demethylation by LC-MS/MS analysis. It counts as ADME, cell-based, Hepatocyte.
A short description of data set [5]: Tmax in type 2 diabetic mellitus human at 270 mg, po administered as single dose. It counts as ADME, organism-based. To be noted: in vivo. In outline:
as §2

Data set [6] in a line: Drug metabolism in rat hepatocytes assessed as demethylation by LC-MS/MS analysis. It counts as ADME, cell-based, Hepatocyte.
A short description of data set [7]: AUC in hyperglycemic Balb/c mouse plasma at 5 mg/kg measured upto 60 mins. Format: ADME, organism-based. Further details: dose 5 mg/kg, time <=60; call rule not given here.
Data set [8] can be described thus: Cmax in type 2 diabetic mellitus human at 540 mg, po administered as single dose. More on the design: route oral, dose 540 mg. It counts as ADME, organism-based. To be noted: in vivo. The essentials: as §1
The nature of data set [9]: Drug metabolism in dog urine assessed as metabolite formation by LC-MS/MS analysis. Format: ADME, tissue-based, Canis lupus familiaris.
Data set [10] can be described thus: Half life in type 2 diabetic mellitus human at 540 mg, po administered as single dose. As to conditions: in vivo. Format: ADME, organism-based.
Data set [11] is described as follows: Tmax in type 2 diabetic mellitus human at 540 mg, po administered as single dose. Format: ADME, organism-based. As to conditions: in vivo. The essentials:
as §2

Data set [12] is described as follows: Drug metabolism in dog plasma assessed as conjugation with glucuronide metabolite formation by LC-MS/MS analysis. It counts as ADME, cell-free, Canis lupus familiaris.
The nature of data set [13]: Apparent clearance in type 2 diabetic mellitus human at 1080 mg, po administered as single dose. It counts as ADME, organism-based. To be noted: in vivo. The essentials:
as §1

The nature of data set [14]: Cmax in type 2 diabetic mellitus human at 1080 mg, po administered as single dose. As to conditions: in vivo. More on the design: route oral, dose 1080 mg. Format: ADME, organism-based. The essentials:
as §1

Data set [15] can be described thus: Cmax in type 2 diabetic mellitus human at 270 mg, po administered as single dose. Format: ADME, organism-based. More on the design: route oral, dose 270 mg. To be noted: in vivo. In outline: as §1
Data set [16] is described as follows: AUC ( 0 to infinity) in type 2 diabetic mellitus human at 540 mg, po administered as single dose. Format: ADME, organism-based. Further details: route oral, time infinity, dose 540 mg. As to conditions: in vivo. In outline: as §1
Data set [17] is described as follows: Apparent clearance in type 2 diabetic mellitus human at 270 mg, po administered as single dose. Format: ADME, organism-based. As to conditions: in vivo. In outline: as §1
Data set [18] can be described thus: AUC ( 0 to infinity) in type 2 diabetic mellitus human at 1080 mg, po administered as single dose. It counts as ADME, organism-based. As to conditions: in vivo. Further details: time infinity, route oral, dose 1080 mg. The essentials:
as §1

Data set [19] can be described thus: Drug metabolism in dog urine assessed as N-dealkylation by LC-MS/MS analysis. It counts as ADME, tissue-based, Canis lupus familiaris.
Data set [20] is described as follows: Drug metabolism in rat hepatocytes assessed as oxidation by LC-MS/MS analysis. It counts as ADME, cell-based, Hepatocyte.
The nature of data set [21]: Drug distribution in C57BL/6 mouse plasma at 3 microg/kg, iv administered as single dose observed at 20 to 40 mins by LC-MS/MS analysis. Format: ADME, organism-based. As to conditions: in vivo, 0.003 mg/kg, time 20-40 min, dose 3 µg/kg. In outline:
(§3)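 Tracer microdose study in fed male C57BL/6 mice: single 3 μg/kg IV dose in 25% HP-BCD. Mice were killed by cervical dislocation, and spleen, ascending colon, skeletal muscle and plasma were sampled at 20 and 40 min.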

Data set [22] in a line: Drug distribution in C57BL/6 mouse skeletal muscle at 3 microg/kg, iv administered as single dose observed at 20 to 40 mins by LC-MS/MS analysis. Format: ADME, organism-based, Skeletal muscle tissue. As to conditions: in vivo, 0.003 mg/kg, time 20-40 min, dose 3 µg/kg. The essentials:
as §3

Data set [23] is described as follows: Drug distribution in C57BL/6 mouse colon at 3 microg/kg, iv administered as single dose observed at 20 to 40 mins by LC-MS/MS analysis. Format: ADME, organism-based. To be noted: in vivo, 0.003 mg/kg, time 20-40 min, dose 3 µg/kg. The essentials: as §3
Data set [24] can be described thus: Volume of distribution at steady state in mouse at 10 mg/kg, po or 1 mg/kg, iv by LC/MS/MS analysis. It counts as ADME, organism-based. As to conditions: in vivo, read-out: Vdss. The essentials:
(§4)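 Mice, rats and beagle dogs dosed; blood drawn at set times into EDTA, processed to plasma and assayed by LC/MS/MS. Parameters (clearance, Vdss, terminal half-life, Cmax, Tmax, oral bioavailability) derived by noncompartmental analysis.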

A short description of data set [25]: Volume of distribution at steady state in dog at 5 mg/kg, po or 1 mg/kg, iv by LC/MS/MS analysis. As to conditions: in vivo, read-out: Vdss. Format: ADME, organism-based, Canis lupus familiaris. The essentials: as §4
Data set [26] is described as follows: Tmax in mouse at 10 mg/kg, po or 1 mg/kg, iv by LC/MS/MS analysis. To be noted: in vivo. It counts as ADME, organism-based. The essentials:
as §4

Data set [27] in a line: Clearance in rat plasma at 10 mg/kg, po or 3 mg/kg, iv by LC/MS/MS analysis. It counts as ADME, organism-based. The essentials: (§5)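 Dosing was oral and intravenous in mice, rats or beagle dogs. Blood was drawn at set time points into EDTA and processed to plasma. Plasma was assayed by LC/MS/MS. Clearance, Cmax and terminal half-life were derived by noncompartmental analysis.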

Data set [28] in a line: Drug metabolism in dog hepatocytes assessed as O-dealkylation by measuring 4-((2,3-dihydrospiro[indene-1,4'-piperidine]-1'-yl)methyl)benzoic acid metabolite formation by LC-MS/MS analysis. Format: ADME, cell-based, Canis lupus familiaris, Hepatocyte.
Data set [29] is described as follows: Tmax in rat at 10 mg/kg, po or 3 mg/kg, iv by LC/MS/MS analysis. It counts as ADME, organism-based. As to conditions: in vivo. The essentials:
as §4

Data set [30] can be described thus: Half-life in rat at 10 mg/kg, po or 3 mg/kg, iv by LC/MS/MS analysis. Format: ADME, organism-based. To be noted: in vivo. In outline:
as §4

The nature of data set [31]: Elimination half-life in rat plasma at 10 mg/kg, po or 3 mg/kg, iv by LC/MS/MS analysis. As to conditions: read-out: beta t1/2 (converted).
Data set [32] is described as follows: Oral bioavailability in mouse at 10 mg/kg by LC/MS/MS analysis. Format: ADME, organism-based. To be noted: in vivo. The essentials: as §4
Data set [33] can be described thus: Half-life in dog at 5 mg/kg, po or 1 mg/kg, iv by LC/MS/MS analysis. To be noted: in vivo. It counts as ADME, organism-based, Canis lupus familiaris. The essentials:
as §4

The nature of data set [34]: Drug metabolism in human hepatocytes assessed as O-dealkylation by measuring 4-((2,3-dihydrospiro[indene-1,4'-piperidine]-1'-yl)methyl)benzoic acid metabolite formation by LC-MS/MS analysis. It counts as ADME, cell-based, Hepatocyte.
A short description of data set [35]: Elimination half-life in mouse plasma at 10 mg/kg, po or 1 mg/kg, iv by LC/MS/MS analysis. To be noted: read-out: beta t1/2 (converted).
Data set [36] can be described thus: Drug metabolism in dog plasma assessed as O-dealkylation metabolite formation by LC-MS/MS analysis. It counts as ADME, cell-free, Canis lupus familiaris.
Data set [37] is described as follows: Clearance in mouse plasma at 10 mg/kg, po or 1 mg/kg, iv by LC/MS/MS analysis. Format: ADME, organism-based. In outline:
as §5

A short description of data set [38]: Drug metabolism in mouse hepatocytes assessed as O-dealkylation by measuring 4-((2,3-dihydrospiro[indene-1,4'-piperidine]-1'-yl)methyl)benzoic acid metabolite formation by LC-MS/MS analysis. It counts as ADME, cell-based, Hepatocyte.
A short description of data set [39]: Tmax in dog at 5 mg/kg, po or 1 mg/kg, iv by LC/MS/MS analysis. Format: ADME, organism-based, Canis lupus familiaris. As to conditions: in vivo. The essentials:
as §4

A short description of data set [40]: Cmax in dog plasma at 5 mg/kg, po or 1 mg/kg, iv by LC/MS/MS analysis. It counts as ADME, organism-based, Canis lupus familiaris. More on the design: dose 5 mg/kg. In outline:
as §5

Data set [41] can be described thus: Drug metabolism in rat hepatocytes assessed as O-dealkylation by measuring 4-((2,3-dihydrospiro[indene-1,4'-piperidine]-1'-yl)methyl)benzoic acid metabolite formation by LC-MS/MS analysis. It counts as ADME, cell-based, Hepatocyte.

On to `CC#C[C@@H](CC(=O)O)c1ccc(OCc2ccc(CN3CCC4(CC3)CN(C)c3ccccc34)cc2)cc1`, for which the AUC at 1 h in data set [1] is 1030 ng·h/mL.

Regarding `CC#C[C@@H](CC(=O)O)c1ccc(OCc2ccc(CN3CCCc4cccc(OC)c43)s2)cc1`, the figures for the half-life in data set [2] and in [10] were 12.1 h and 14.5 h, respectively. Moreover, the Tmax in [3] came out at 4 h; in [5], 2.75 h; in [11], 4 h. Further, the Drug metabolism entry is recorded as “Metabolite_Detected” in data set [4], “Metabolite_Detected” in [6], “Metabolite_Notdetected” in [9] and “Metabolite_Detected” in data set [12]. This molecule also displayed an AUC at 1 h in data set [7] of 4930 ng·h/mL. Also, the Cmax in data set [8] was found to be 3780 ng/mL; in data set [14] it was 7950 ng/mL; in data set [15] it was 2000 ng/mL. The figures for the CL/F in data set [13] and in [17] were 185 mL/min and 232 mL/min, respectively. Besides, the AUC(0-inf) in [16] worked out at 41400 ng·h/mL; in [18], 97300 ng·h/mL.

As to `CC#C[C@@H](CC(=O)O)c1ccc(OCc2ccc(CN3CCC4(CCc5ccccc54)CC3)s2)cc1`, the Drug metabolism entry in data set [19] and in data set [20] was “Metabolite_Detected” in each case.

For the molecule `CC#C[C@@H](CC(=O)O)c1ccc(OCc2ccc(CN3CCC4(C=Cc5ccccc54)CC3)s2)cc1`, the Drug uptake result in data set [21], in [22] and in data set [23] was “Active” in each case.

As for `CC#C[C@@H](CC(=O)O)c1ccc(OCc2ccc(CN3CCC4(C=Cc5ccccc54)CC3)cc2)cc1` [LY2881835], the Vd was 1.4 L/kg in data set [24] and 0.8 L/kg in [25]. For the same molecule, the Tmax was 0.5 h in data set [26], 0.25 h in data set [29] and 3 h in data set [39]. Also, the values for the clearance in data set [27] and in data set [37] were 11.6 mL/min/kg and 20.4 mL/min/kg, respectively. Moreover, the Drug metabolism result in [28], in [34], in data set [36], in data set [38] and in [41] was “Metabolite_Detected” in each case. Moreover, the half-life in data set [30] is 2.1 h; in data set [31], 2 h; in data set [33] it was 5.05 h; in data set [35], 2 h. Moreover, in data set [32], the bioavailability amounted to 64%. The peak level in data set [40] (Cmax) was 2860 ng/mL.

In general, AUC refers to the area under the concentration-time curve, a measure of exposure. Read a high AUC as high exposure. Broadly, the Tmax is the time from dosing to the highest level. A word on the Cmax: it is the peak of the concentration-time curve. The term CL/F denotes the apparent clearance, not corrected for the fraction that reaches the circulation. Usually AUC(0-inf) stands for total exposure, with the tail of the curve extrapolated. As usually defined, the bioavailability is the share of a dose that reaches the circulation, judged against a reference dose that is usually intravenous. A lower bioavailability goes with little systemic uptake.

These data come from ChEMBL document CHEMBL4765234 (J Med Chem, 2016).
